Results of several laboratories.
Compare with care: the assays were run in different laboratories. pIC50: −log10 of the molar value.
Read-out: cell growth or viability

SMILES	cell line	technique	time	pIC50
CC12C(=O)Nc3ccccc3C(=O)CCN1C(=O)c1ccccc12 (stereo not drawn)	L6			< 3.52
Cc1cc(/C=C/C#N)cc(C)c1Nc1ccnc(Nc2ccc(C#N)cc2)n1	HK-1	MTT	48 h	5.12
CCOC(=O)c1ccc2c(c1)C(=O)CCN1C(=O)c3ccccc3C1C(=O)N2 (stereo not drawn)	L6			< 3.59
C=C(F)C(=O)N1CCN(c2nc(OC[C@@H]3CCCN3C)nc3c2CCN(c2cccc4cccc(Cl)c24)C3)C[C@@H]1CC#N	KYSE-410	ATP luminescence		5.51
O=C1CCN2C(=O)c3ccccc3C2C(=O)Nc2ccc(F)cc21 (stereo not drawn)	L6			< 3.51
CO[C@]12C[C@@H](COC(=O)c3cncc(Br)c3)CN(C)[C@@H]1Cc1cn(C)c3cccc2c13	HNE1	MTT	48 h	5.84
COc1cc2c(cc1OC)-c1cc3ccc(OC)c(OCCN)c3c[n+]1CC2	NCI-H460	MTT	72 h	< 4.10
COc1cc2nc(N3CCN(C(=O)C4COc5ccccc5O4)CC3)nc(N)c2cc1OC (stereo not drawn)	HNE1	MTT	48 h	4.65
N=C(NN=Cc1ccc(N2CCOCC2)cc1)NN=Cc1ccc(N2CCOCC2)cc1	L6	resazurin	70 h	5.64
C=CC(=O)N1CCN(c2nc(=O)n(-c3c(C)ccnc3C(C)C)c3nc(-c4c(O)cccc4F)c(F)cc23)[C@@H](C)C1	KYSE-410	ATP luminescence		7.17
CC(C)C[C@@H]1NC(=O)CNC(=O)[C@H](CC(N)=O)NC(=O)[C@H](CCCNC(=N)N)NC(=O)[C@H]([C@@H](C)O)NC(=O)[C@@H]2CSSC[C@@H]3NC(=O)[C@H]([C@@H](C)O)NC(=O)CNC(=O)CNC(=O)[C@H](C(C)C)NC(=O)[C@@H]4CSSC[C@H](NC(=O)[C@H]([C@@H](C)O)NC(=O)[C@H](CSSC[C@H](NC(=O)[C@H](C(C)C)NC(=O)[C@@H]5CCCN5C1=O)C(=O)NCC(=O)N[C@@H](CCC(=O)O)C(=O)N[C@@H]([C@@H](C)O)C(=O)N4)NC(=O)CNC(=O)[C@@H]1CCCN1C(=O)[C@H]([C@@H](C)O)NC(=O)[C@H](CC(N)=O)NC3=O)C(=O)N[C@@H](CO)C(=O)N[C@@H](Cc1c[nH]c3ccccc13)C(=O)N1CCC[C@H]1C(=O)N[C@@H](C(C)C)C(=O)N2	Sf9	MTT	24 h	5.55
N#Cc1cccc(C=NNC(=N)NN=Cc2cccc(C#N)c2)c1	L6	resazurin	70 h	5.18
CC1(C)CCC(CN2CCN(c3ccc(C(=O)NS(=O)(=O)c4ccc(NCC5CCOCC5)c([N+](=O)[O-])c4)c(Oc4cnc5[nH]ccc5c4)c3)CC2)=C(c2ccc(Cl)cc2)C1	RS4-11	ATP luminescence	48 h	8.35
COc1cc2c3c(n(CCCNCCO)c(=O)c2cc1OC)-c1nc2c(cc1C3=O)OCO2	RS4-11	MTS	72 h	7.47
COc1cc2nc(N3CCN(C(=O)c4ccco4)CC3)nc(N)c2cc1OC	HK-1	MTT	48 h	4.52
CO/N=C1/CCN2C(=O)c3ccccc3C2C(=O)Nc2ccccc21 (stereo not drawn)	L6			< 3.52
O=C1CCC(N2Cc3c(C#CC4CCN(C(=O)[C@H]5CC[C@H](NC(=O)[C@H]6NC7(CCCCC7)[C@]7(C(=O)Nc8cc(Cl)ccc87)[C@H]6c6cccc(Cl)c6F)CC5)CC4)cccc3C2=O)C(=O)N1 (stereo partly drawn)	RS4-11			7.21
COc1cc2c3c(n(CCCNC(C)C)c(=O)c2cc1OC)-c1nc2c(cc1C3=O)OCO2	RS4-11	MTS	72 h	7.28
N#Cc1cc(/C=N/NC(=N)N/N=C/c2ccc(OC(F)(F)F)cc2)ccc1F	L6	resazurin	70 h	5.15
CN1C(=O)C2c3ccccc3C(=O)N2CCC(=O)c2ccccc21 (stereo not drawn)	L6			< 3.52
N=C(NN=Cc1ccc(OC(F)F)cc1)NN=Cc1ccc(OC(F)F)cc1	L6	resazurin	70 h	4.87
CCNCCCn1c2c(c3cc(OC)c(OC)cc3c1=O)C(=O)c1cc3c(nc1-2)OCO3	RS4-11	MTS	72 h	7.42
Cc1c(C(=O)O)ccc2c3n(nc12)[C@@H]1[C@H](C3)N(CC2CC2)[C@@]2(C(=O)Nc3cc(Cl)ccc32)[C@H]1c1cccc(Cl)c1F	Colon 26	resazurin	72 h	6.59
N=C(NN=CCc1ccc(OC(F)(F)F)cc1)NN=CCc1ccc(OC(F)(F)F)cc1	L6	resazurin	70 h	5.40
